Key:
H9 [1] = assay: Anti-HIV activity was measured in […] by MAGI assay; format: functional, cell-based; details: Homo sapiens
Summary of the method: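 HeLa-CD4/β-gal cells were plated at 10 000/well in DMEM with G418 500 µg/mL and hygromycin 250 µg/mL for 1 day. They were then infected with virus dilutions in the presence of varying drug for 2 days at 37 °C. Cells were fixed (1% formaldehyde, 0.2% glutaraldehyde) and stained with X-gal 0.4 mg/mL. Blue cells were counted, and EC50 was taken as a 50% reduction in infected cells.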

H9 [2] = assay: Anti-HIV activity against acutely infected H9 lymphocytes. Activity expressed as concentration of compound toxic to 50% of mock-infected H9 cells.; format: functional, cell-based; details: Homo sapiens
Summary of the method: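 Uninfected H9 cells were exposed to DMSO-dissolved samples (screen 100, 20, 4, 0.8 µg/mL final) for 4 days at 37 °C, 5% CO2. Remaining cells were counted with a counter against medium-only controls. IC50 is the concentration toxic to 50% of mock-infected cells; at least two experiments averaged.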

[3] = Therapeutic Index is the […] of the IC50 to that of EC50; format: cell-based; details: human, H9 cells; read-out: TI
H9 [4] = assay: Anti-HIV activity against acutely infected H9 lymphocytes. Activity expressed as concentration of compound able to suppress HIV replication by 50%.; format: functional, cell-based; details: Homo sapiens
Summary of the method: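 H9 cells (RPMI 1640, 10% FCS, L-glutamine, 37 °C, 5% CO2, log phase) infected 1 h with HIV-1 IIIB at MOI 0.1-0.01, washed and plated at 4 × 10^5 cells/mL with DMSO-dissolved samples (screen 100, 20, 4, 0.8 µg/mL final, further dilutions for actives). After 4 days, supernatant p24 was measured by antigen-capture ELISA against a standard curve. EC50 is 50% suppression of replication; at least two experiments averaged.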

EC50 (H9 [1]) [µM]	Structure (SMILES)	IC50 (H9 [2]) [µM]	selectivity ratio [3]	EC50 (H9 [4]) [µM]
0.037	Cc1cn([C@H]2C[C@H](N=[N+]=[N-])[C@@H](CO)O2)c(=O)[nH]c1=O [ZIDOVUDINE]			
	C=C(C)[C@@H]1CC[C@]2(COC(=O)CCC(=O)O)CC[C@]3(C)[C@H](CC[C@@H]4[C@@]5(C)CC[C@H](OC(=O)CCC(=O)O)C(C)(C)[C@@H]5CC[C@]43C)[C@@H]12	35.3	9.3	3.8
	C=C(COC(=O)CC1(CC(=O)O)CCCC1)[C@@H]1CC[C@]2(COC(=O)CC3(CC(=O)O)CCCC3)CC[C@]3(C)[C@H](CC[C@@H]4[C@@]5(C)CC[C@H](OC(=O)CC6(CC(=O)O)CCCC6)C(C)(C)[C@@H]5CC[C@]43C)[C@@H]12	6.99	1190	0.0054
